The source of these data is ChEMBL document CHEMBL3286166, “Structure-activity relationships of the truncated norzoanthamines exhibiting collagen protection toward anti-osteoporotic activity” (Bioorg Med Chem, 2014).

For the assay, the species on record is Rattus norvegicus. The assay can be described thus: Binding affinity to rat tail type 1 collagen assessed as collagen protection activity against Clostridium histolyticum collagenase-mediated digestion at 10 uM after 180 mins by Sirius red dye based microplate reader analysis relative to norzoanthamine. The gist of the method: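 Acid-solubilized rat tail type I collagen diluted to 1.11 mg/mL in 50 mM Tris (pH 7.4) with 100 mM NaCl and 5 mM CaCl₂. Compound in the same buffer added, 5 min at 37 °C. Digestion started with 2 mg/mL Clostridium histolyticum collagenase at 37 °C. Aliquots at 30–180 min stained with Sirius red, 30 min room temperature, then centrifuged. Remaining collagen at 180 min normalized to norzoanthamine; buffer-only negative control; up to five samples per test.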
Take `COC(=O)c1cccc(CN2C[C@H]3C[C@H](C)C[C@@H]2O3)c1`: the Activity is 25%. The value for `CCCCc1ccc(CN2C[C@H]3C[C@H](C)C[C@@H]2O3)cc1` was 45%. Next, `C[C@H]1C[C@@H]2CN[C@H](C1)O2`: 31%. Next, `C[C@H]1C[C@@H]2CN(Cc3ccc(-c4ccccc4)cc3)[C@H](C1)O2`: 20%; `C[C@H]1C[C@@H]2CN3[C@](CC[C@@]4(C)[C@]5(C)CCC[C@]34OC(=O)C5)(C1)O2`: 100%.

Turning to `C[C@H]1C[C@@H]2CN(Cc3ccccc3)[C@H](C1)O2`, the Activity was found to be 47%. Next, `COC(=O)C[C@@]1(C)[C@H]2C(=O)C[C@@H]3C(=O)C=C(C)C[C@H]3[C@]2(C)C=C2N3C[C@H]4C[C@H](C)C[C@]3(CC[C@]21C)O4`: 5%; `C[C@H]1C[C@@H]2CN3C4=CCCC[C@]4(C)CC[C@@]3(C1)O2`: 31%; `C[C@@H]1C[C@H]2CN3[C@@](CC[C@]4(C)[C@@]5(C)CCC[C@@]34OC(=O)C5)(C1)O2`: 76%. For `COCCN1CCC[C@@]2(C)[C@]3(C)CCC[C@]12OC(=O)C3`, the Activity stood at 15%. In the case of `C[C@@]12CCC[C@]3(OC(=O)C1)N(Cc1ccccc1)CCC[C@@]23C`, the Activity was 11%. Next, `CCCCN1CCC[C@@]2(C)[C@]3(C)CCC[C@]12OC(=O)C3`: 17%.

Turning to `COC(=O)c1ccccc1-c1ccc(CN2C[C@H]3C[C@H](C)C[C@@H]2O3)cc1`, the Activity stood at 25%. The value for `C[C@H]1C[C@@H]2CN(C(=O)OC(C)(C)C)[C@H](C1)O2` was 23%. The value for `C[C@H]1C[C@@H]2CN(Cc3ccc4ccccc4c3)[C@H](C1)O2` was 65%.
